In brackets after ≈: the same amount, converted by molar mass.
Experiments:
[1] = test system: Acinetobacter baumannii; assay: Potentiation of Clarithromycin antibacterial activity against Acinetobacter baumannii AB5075 assessed as clarithromycin MIC at 30 uM incubated for 16 hrs by broth microdilution method; assay type: functional
[2] = Stability of compound in human plasma assessed as parent compound remaining measured at 4 hrs; assay type: ADME, cell-free
Summary of the method: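 Compound at 20 μM final in human plasma (from 10 mM DMSO stock), 37 °C; aliquots at 0, 30, 60, 120, 240 min quenched in internal standard in 1:1 ACN/MeOH, centrifuged, supernatant analysed by UPLC-MRM. Peak-area ratio to internal standard expressed as % parent remaining relative to 0 min; half-life calculated.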

[3] = test system: Acinetobacter baumannii; assay: Potentiation of Clarithromycin antibacterial activity against Acinetobacter baumannii AB5075 assessed as fold reduction in clarithromycin MIC at 5 uM incubated for 16 hrs by broth microdilution method; assay type: functional
Summary of the method: (§1)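 Checkerboard-style potentiation by broth microdilution. 6 h day cultures in CAMHB diluted to 5×10^5 CFU/mL. Adjuvant added from 10 mM DMSO stock at fixed concentration throughout. […] Controls: antibiotic alone, adjuvant alone, media only. Incubated stationary at 37 °C for 16 h. MIC is lowest concentration with no visible growth; fold reduction taken against the antibiotic-alone lane.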

[4] = Therapeutic index, ratio of IC50 for antiproliferative against human HepG2 cells assessed as reduction in cell viability to MIC for potentiation of Clarithromycin antibacterial activity against Acinetobacter baumannii […] assessed as clarithromycin MIC; assay type: toxicity, cell-based; settings: read-out: TI
[5] = Antiproliferative against human HepG2 cells assessed as reduction in cell viability incubated for 24 hrs by XTT assay; assay type: toxicity, cell-based
[6] = test system: Acinetobacter baumannii; assay: Potentiation of Clarithromycin antibacterial activity against Acinetobacter baumannii AB5075 assessed as fold reduction in clarithromycin MIC at 7.5 uM incubated for 16 hrs by broth microdilution method; assay type: functional; summary of the method: as §1
[7] = test system: Acinetobacter baumannii; assay: Antibacterial activity against Acinetobacter baumannii AB5075 assessed as reduction in bacterial growth incubated for 16 hrs by broth microdilution method; assay type: functional
[8] = test system: Acinetobacter baumannii; assay: Potentiation of Clarithromycin antibacterial activity against Acinetobacter baumannii AB5075 assessed as clarithromycin MIC at 7.5 uM incubated for 16 hrs by broth microdilution method; assay type: functional
[9] = test system: Acinetobacter baumannii; assay: Potentiation of Clarithromycin antibacterial activity against Acinetobacter baumannii AB5075 assessed as clarithromycin MIC at 5 uM incubated for 16 hrs by broth microdilution method; assay type: functional
[10] = test system: Acinetobacter baumannii; assay: Potentiation of Clarithromycin antibacterial activity against Acinetobacter baumannii AB5075 assessed as fold reduction in clarithromycin MIC at 30 uM incubated for 16 hrs by broth microdilution method; assay type: functional; summary of the method: as §1
[11] = Metabolic stability in human liver microsomes assessed as parent compound remaining in presence of NADPH measured at 1 hr by UV-UPLC analysis; assay type: ADME, Microsome
[12] = test system: Acinetobacter baumannii; assay: Potentiation of Clarithromycin antibacterial activity against Acinetobacter baumannii AB5075 assessed as reduction in clarithromycin MIC at 20 uM incubated for 16 hrs by broth microdilution method; assay type: functional; settings: for MIC: Acinetobacter baumannii, AB5075
[13] = test system: Acinetobacter baumannii; assay: Potentiation of Clarithromycin antibacterial activity against Acinetobacter baumannii AB5075 assessed as clarithromycin MIC at 2.5 uM incubated for 16 hrs by broth microdilution method; assay type: functional
[14] = test system: Acinetobacter baumannii; assay: Potentiation of Clarithromycin antibacterial activity against Acinetobacter baumannii AB5075 assessed as fold reduction in clarithromycin MIC at 10 uM incubated for 16 hrs by broth microdilution method; assay type: functional; summary of the method: as §1
[15] = test system: Acinetobacter baumannii; assay: Potentiation of Clarithromycin antibacterial activity against Acinetobacter baumannii AB5075 assessed as clarithromycin MIC at 10 uM incubated for 16 hrs by broth microdilution method; assay type: functional
[16] = test system: Acinetobacter baumannii; assay: Potentiation of rifampicin antibacterial activity against Acinetobacter baumannii AB5075 assessed as rifampicin MIC at 30 uM incubated for 16 hrs by broth microdilution method; assay type: functional
[17] = test system: Acinetobacter baumannii; assay: Potentiation of erythromycin antibacterial activity against Acinetobacter baumannii AB5075 assessed as erythromycin MIC at 20 uM incubated for 16 hrs by broth microdilution method; assay type: functional
[18] = test system: Acinetobacter baumannii; assay: Potentiation of rifampicin antibacterial activity against Acinetobacter baumannii AB5075 assessed as rifampicin MIC at 7.5 uM incubated for 16 hrs by broth microdilution method; assay type: functional
Summary of the method: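 A. baumannii AB5075 6 h day cultures in CAMHB subcultured to 5×10^5 CFU/mL; adjuvant added from 10 mM DMSO stock at fixed concentration, then rifampicin (DMSO) twofold serially diluted in adjuvant-containing broth. Antibiotic-alone and adjuvant-alone control lanes.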

[19] = test system: Acinetobacter baumannii; assay: Potentiation of rifampicin antibacterial activity against Acinetobacter baumannii AB5075 assessed as rifampicin MIC at 20 uM incubated for 16 hrs by broth microdilution method; assay type: functional
[20] = test system: Acinetobacter baumannii; assay: Potentiation of erythromycin antibacterial activity against Acinetobacter baumannii AB5075 assessed as erythromycin MIC at 30 uM incubated for 16 hrs by broth microdilution method; assay type: functional
[21] = test system: Acinetobacter baumannii; assay: Potentiation of rifampicin antibacterial activity against Acinetobacter baumannii AB5075 assessed as rifampicin MIC at 10 uM incubated for 16 hrs by broth microdilution method; assay type: functional
[22] = test system: Acinetobacter baumannii; assay: Potentiation of Azithromycin antibacterial activity against Acinetobacter baumannii AB5075 assessed as azithromycin MIC at 30 uM incubated for 16 hrs by broth microdilution method; assay type: functional
[23] = test system: Acinetobacter baumannii; assay: Potentiation of Azithromycin antibacterial activity against Acinetobacter baumannii AB5075 assessed as azithromycin MIC at 10 uM incubated for 16 hrs by broth microdilution method; assay type: functional
[24] = test system: Acinetobacter baumannii; assay: Potentiation of erythromycin antibacterial activity against Acinetobacter baumannii AB5075 assessed as erythromycin MIC at 10 uM incubated for 16 hrs by broth microdilution method; assay type: functional
[25] = test system: Acinetobacter baumannii; assay: Potentiation of Azithromycin antibacterial activity against Acinetobacter baumannii AB5075 assessed as azithromycin MIC at 20 uM incubated for 16 hrs by broth microdilution method; assay type: functional

Row | SMILES | MIC [1] [µg/mL] | fold change (FC) [3] | fold change (FC) [6] | MIC [7] [µM] | MIC [8] [µg/mL] | MIC [9] [µg/mL] | fold change (FC) [10] | fold change (FC) [12] | MIC [12] [µg/mL] | fold change (FC) [14] | MIC [15] [µg/mL] | other results
1 | Nc1nc(-c2ccc(NC(=O)c3ccc(Cl)c(Cl)c3)cc2F)c[nH]1 | 0.5 | 4 | 32 | > 200 | 1 | 8 | 64 | – | – | – | – | Stability [2]: > 95%; selectivity ratio [4]: 2.3; IC50 at 24 h [5]: 6.8 µg/mL (≈ 18.6 µM); Stability [11]: 57%
2 | Cl.Cl.Nc1nc(-c2cc(F)cc(NC(=O)Nc3ccc(-c4c[nH]c(N)n4)c(F)c3)c2)c[nH]1 | ≤ 0.062 | – | 128 | > 200 | 0.25 | 1 | >=512 | 256 | 0.125 | – | – | MIC [13]: 32 µg/mL
3 | Cl.Cl.Nc1nc(-c2ccc(F)c(NC(=O)Nc3cc(-c4c[nH]c(N)n4)ccc3F)c2)c[nH]1 | 32 | – | – | > 200 | – | – | 1 | – | – | – | – | –
4 | Cl.Cl.Nc1nc(-c2ccc(F)c(NC(=O)Nc3ccc(-c4c[nH]c(N)n4)c(F)c3)c2)c[nH]1 | 8 | – | – | > 200 | – | – | 4 | – | – | – | – | –
5 | Cl.Cl.Nc1nc(-c2cccc(NC(=O)Nc3cc(F)cc(-c4c[nH]c(N)n4)c3)c2)c[nH]1 | ≤ 0.062 | 2 | 32 | > 200 | 1 | 16 | >=512 | >=512 | ≤ 0.062 | 64 | 0.5 | –
6 | COc1cc(-c2c[nH]c(N)n2)ccc1NC(=O)Nc1ccc(-c2c[nH]c(N)n2)cc1OC.Cl.Cl | 8 | – | – | 200 | – | – | 4 | – | – | – | – | –
7 | Cl.Cl.Nc1nc(-c2ccc(NC(=O)Nc3ccc(-c4c[nH]c(N)n4)c(F)c3)cc2)c[nH]1 | ≤ 0.062 | – | 16 | > 200 | 2 | – | >=512 | 64 | 0.5 | 32 | 1 | –
8 | Nc1nc(-c2cccc(NC(=O)Nc3cccc(-c4c[nH]c(N)n4)c3)c2)c[nH]1 | ≤ 0.062 | 8 | 32 | 200 (≈ 74.9 µg/mL) | 1 | 4 | >=512 | – | – | 64 | 0.5 | MIC [16]: 0.003 µg/mL; MIC [17]: 0.5 µg/mL; MIC [18]: 1 µg/mL; Stability [2]: 88%; MIC [19]: 0.015 µg/mL; MIC [20]: 0.25 µg/mL; MIC [21]: 0.125 µg/mL; selectivity ratio [4]: 113; IC50 at 24 h [5]: 380 µg/mL (≈ 1010 µM); MIC [22]: 0.5 µg/mL; MIC [23]: 4 µg/mL; MIC [24]: 4 µg/mL; MIC [25]: 0.5 µg/mL; Stability [11]: 93%
